Here are results for one compound from ChEMBL document CHEMBL4043093, “2-Oxo-3, 4-dihydropyrimido[4, 5-d]pyrimidinyl derivatives as new irreversible pan fibroblast growth factor receptor (FGFR) inhibitors” (Eur J Med Chem, 2017).

The structures appear in SMILES notation.

Test [1] concerns the target Myosin-IIIb (Homo sapiens) (UniProt Q8WXR4). Kind of test: Inhibition of wild-type human partial length MYO3B (M1 to D357 residues) expressed in Escherichia coli BL21 assessed as residual activity at 1000 nM after 30 mins by Kinomescan method relative to control.
The target of test [2] is Rhodopsin kinase GRK7 (Homo sapiens) (UniProt Q8WTQ7). The experiment in a line: Inhibition of wild-type human full length GRK7 (M1 to L553 residues) expressed in HEK293 cells assessed as residual activity at 1000 nM after 30 mins by Kinomescan method relative to control. It counts as cell-based. The essentials: (§1)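 Single-concentration screen at 1 µM across a 456-kinase KINOMEscan panel. The read-out is Percent Control for each kinase.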

For test [3], the target named is Phosphatidylinositol 4,5-bisphosphate 3-kinase catalytic subunit gamma isoform (Homo sapiens) (UniProt P48736). Kind of test: Inhibition of wild-type human partial length PIK3CG (S144 to A1102 residues) expressed in HEK293 cells assessed as residual activity at 1000 nM after 30 mins by Kinomescan method relative to control. It counts as cell-based.
Test [4] deals with Mast/stem cell growth factor receptor Kit (Homo sapiens), P10721 [V559D,V654A]. Kind of test: Inhibition of human partial length KIT V559D/V654A double mutant (Y545 to D952 residues) expressed in Escherichia coli BL21 assessed as residual activity at 1000 nM after 30 mins by Kinomescan method relative to control. The essentials:
(§2)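 KINOMEscan binding panel of 456 kinases, with the test compound at a single concentration of 1 µM. Read-out is Percent Control.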

The target in test [5] is Ribosomal protein S6 kinase alpha-4 (Homo sapiens) (UniProt O75676). Kind of test: Inhibition of wild-type human partial length N-terminal RPS6KA4 kinase domain 1 expressed in Escherichia coli BL21 assessed as residual activity at 1000 nM after 30 mins by Kinomescan method relative to control.
The target in test [6] is Serine/threonine-protein kinase D1 (Homo sapiens) (UniProt Q15139). Kind of test: Inhibition of wild-type human partial length PRKD1 (G551 to E870 residues) expressed in Escherichia coli BL21 assessed as residual activity at 1000 nM after 30 mins by Kinomescan method relative to control.
Test [7] addresses Calcium/calmodulin-dependent protein kinase kinase 1 (Homo sapiens) (UniProt Q8N5S9). The experiment in a line: Inhibition of wild-type human partial length CAMKK1 (R65 to E414 residues) expressed in Escherichia coli BL21 assessed as residual activity at 1000 nM after 30 mins by Kinomescan method relative to control.
The target of test [8] is Aurora kinase C (Homo sapiens) (UniProt Q9UQB9). The experiment in a line: Inhibition of wild-type human full length AURKC (M1 to S275 residues) expressed in Escherichia coli BL21 assessed as residual activity at 1000 nM after 30 mins by Kinomescan method relative to control. In short, it runs like this: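 Single-point screen at a fixed 1 µM, run within a 456-kinase DiscoveRx KINOMEscan panel. Each kinase's read-out is Percent Control, i.e. signal relative to a control without compound. Hits were scored by a Percent Control < 35 cut-off, and an S(35) selectivity score was calculated across the non-mutant kinases.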

For test [9], the target named is Serine/threonine-protein kinase Nek1 (Homo sapiens) (UniProt Q96PY6). Kind of test: Inhibition of wild-type human partial length NEK1 (M1 to K278 residues) expressed in Escherichia coli BL21 assessed as residual activity at 1000 nM after 30 mins by Kinomescan method relative to control.
Test [10] addresses Dual specificity mitogen-activated protein kinase kinase 3 (Homo sapiens) (UniProt P46734). Kind of test: Inhibition of wild-type human full length MEK3 (M1 to S318 residues) expressed in HEK293 cells assessed as residual activity at 1000 nM after 30 mins by Kinomescan method relative to control. It counts as cell-based. The essentials: as §1
Test [11] addresses Tyrosine-protein kinase Lck (Homo sapiens) (UniProt P06239). The experiment in a line: Inhibition of wild-type human partial length LCK (R207 to P509 residues) expressed in Escherichia coli BL21 assessed as residual activity at 1000 nM after 30 mins by Kinomescan method relative to control.
The target of test [12] is Cyclin-dependent kinase 15 (Homo sapiens) (UniProt Q96Q40). Kind of test: Inhibition of wild-type human full length PFTAIRE2 (M1 to W384 residues) expressed in Escherichia coli BL21 assessed as residual activity at 1000 nM after 30 mins by Kinomescan method relative to control. The essentials: as §1
Test [13] has as its target Cyclin-dependent kinase 11A (Homo sapiens) (UniProt Q9UQ88). Kind of test: Inhibition of wild-type human partial length CDC2L2 (D391 to K730 residues) expressed in Escherichia coli BL21 assessed as residual activity at 1000 nM after 30 mins by Kinomescan method relative to control.
Test [14] has as its target 1-phosphatidylinositol 3-phosphate 5-kinase (Homo sapiens) (UniProt Q9Y2I7). Kind of test: Inhibition of wild-type human partial length PIKFYVE (F1512 to C2098 residues) expressed in HEK293 cells assessed as residual activity at 1000 nM after 30 mins by Kinomescan method relative to control. In kind it is cell-based.
Test [15] has as its target Serine/threonine-protein kinase Nek11 (Homo sapiens) (UniProt Q8NG66). The experiment in a line: Inhibition of wild-type human partial length NEK11 (M1 to E313 residues) expressed in HEK293 cells assessed as residual activity at 1000 nM after 30 mins by Kinomescan method relative to control. In kind it is cell-based.
The target of test [16] is Tyrosine-protein kinase ABL1 (Homo sapiens) (UniProt P00519). The experiment in a line: Inhibition of wild-type human phosphorylated ABL1 (S229 to K512 residues) expressed in HEK293 cells assessed as residual activity at 1000 nM after 30 mins by Kinomescan method relative to control. It counts as cell-based.
The species entered for test [17] is Homo sapiens. The experiment in a line: Inhibition of human partial length FLT3 ITD/D835V double mutant expressed in Escherichia coli BL21 assessed as residual activity at 1000 nM after 30 mins by Kinomescan method relative to control. The essentials:
as §2

For test [18], the target named is Mitogen-activated protein kinase kinase kinase kinase 2 (Homo sapiens) (UniProt Q12851). Kind of test: Inhibition of wild-type human partial length MAP4K2 (M1 to G318 residues) expressed in HEK293 cells assessed as residual activity at 1000 nM after 30 mins by Kinomescan method relative to control. In kind it is cell-based.
In test [19] the target is Cyclin-dependent kinase 16 (Homo sapiens) (UniProt Q00536). Kind of test: Inhibition of wild-type human partial length PCTK1 (G160 to A474 residues) expressed in HEK293 cells assessed as residual activity at 1000 nM after 30 mins by Kinomescan method relative to control. It counts as cell-based.
The target of test [20] is Mitogen-activated protein kinase kinase kinase 5 (Homo sapiens) (UniProt Q99683). Kind of test: Inhibition of wild-type human partial length ASK1 (E648 to S964 residues) expressed in Escherichia coli BL21 assessed as residual activity at 1000 nM after 30 mins by Kinomescan method relative to control.
Test [21] concerns the target Serine/threonine-protein kinase 36 (Homo sapiens) (UniProt Q9NRP7). Kind of test: Inhibition of wild-type human partial length STK36 (M1 to T271 residues) expressed in Escherichia coli BL21 assessed as residual activity at 1000 nM after 30 mins by Kinomescan method relative to control.

Chain of Cyclin-dependent kinase 15 (Homo sapiens) (Q96Q40 whole entry, the tested form may be a part): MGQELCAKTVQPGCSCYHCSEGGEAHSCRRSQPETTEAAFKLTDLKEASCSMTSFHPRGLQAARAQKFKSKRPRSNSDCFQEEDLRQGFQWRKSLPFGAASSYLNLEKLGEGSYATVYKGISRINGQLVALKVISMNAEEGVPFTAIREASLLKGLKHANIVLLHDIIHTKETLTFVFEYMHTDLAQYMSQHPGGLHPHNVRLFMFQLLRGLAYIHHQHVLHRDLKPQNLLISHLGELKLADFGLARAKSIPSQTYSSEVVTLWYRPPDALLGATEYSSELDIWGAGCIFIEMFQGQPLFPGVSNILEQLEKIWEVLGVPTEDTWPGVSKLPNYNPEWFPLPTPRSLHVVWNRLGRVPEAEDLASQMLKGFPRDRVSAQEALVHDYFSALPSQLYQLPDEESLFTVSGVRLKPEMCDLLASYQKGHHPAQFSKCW
Chain of Myosin-IIIb (Homo sapiens) (Q8WXR4 whole entry, the tested form may be a part): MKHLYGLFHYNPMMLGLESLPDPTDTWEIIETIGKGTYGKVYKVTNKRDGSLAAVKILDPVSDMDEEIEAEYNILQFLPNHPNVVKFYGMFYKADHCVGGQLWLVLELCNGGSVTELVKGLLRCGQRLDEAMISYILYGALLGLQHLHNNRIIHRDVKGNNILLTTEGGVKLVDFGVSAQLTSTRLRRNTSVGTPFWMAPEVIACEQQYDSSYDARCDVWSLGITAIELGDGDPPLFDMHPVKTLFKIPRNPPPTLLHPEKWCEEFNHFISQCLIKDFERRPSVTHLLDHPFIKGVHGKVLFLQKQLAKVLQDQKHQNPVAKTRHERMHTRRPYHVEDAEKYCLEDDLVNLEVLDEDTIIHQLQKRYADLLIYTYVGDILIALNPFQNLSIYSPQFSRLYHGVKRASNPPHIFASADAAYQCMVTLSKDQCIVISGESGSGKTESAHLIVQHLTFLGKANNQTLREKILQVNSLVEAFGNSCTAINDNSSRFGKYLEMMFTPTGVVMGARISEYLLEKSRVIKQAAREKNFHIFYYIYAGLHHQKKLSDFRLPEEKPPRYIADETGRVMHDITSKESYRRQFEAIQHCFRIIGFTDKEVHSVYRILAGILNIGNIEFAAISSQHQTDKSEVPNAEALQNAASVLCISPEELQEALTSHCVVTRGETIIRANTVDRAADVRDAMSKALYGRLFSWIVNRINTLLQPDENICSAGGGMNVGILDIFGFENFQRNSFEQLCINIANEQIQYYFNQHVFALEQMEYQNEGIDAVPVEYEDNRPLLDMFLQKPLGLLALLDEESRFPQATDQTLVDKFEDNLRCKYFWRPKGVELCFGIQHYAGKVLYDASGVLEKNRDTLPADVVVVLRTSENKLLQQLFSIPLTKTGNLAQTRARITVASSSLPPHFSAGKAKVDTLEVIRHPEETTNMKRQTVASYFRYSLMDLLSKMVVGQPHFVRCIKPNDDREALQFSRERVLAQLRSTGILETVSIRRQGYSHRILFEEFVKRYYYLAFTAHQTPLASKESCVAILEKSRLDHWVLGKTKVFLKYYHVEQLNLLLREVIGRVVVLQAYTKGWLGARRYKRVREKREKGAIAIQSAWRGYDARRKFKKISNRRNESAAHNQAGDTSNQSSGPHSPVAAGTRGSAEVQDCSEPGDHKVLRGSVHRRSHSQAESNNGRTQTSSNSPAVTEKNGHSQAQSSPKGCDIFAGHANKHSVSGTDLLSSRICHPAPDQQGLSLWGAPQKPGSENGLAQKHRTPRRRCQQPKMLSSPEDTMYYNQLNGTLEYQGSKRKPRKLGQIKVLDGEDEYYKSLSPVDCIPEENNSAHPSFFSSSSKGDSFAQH
Chain of Serine/threonine-protein kinase Nek11 (Homo sapiens) (Q8NG66 whole entry, the tested form may be a part): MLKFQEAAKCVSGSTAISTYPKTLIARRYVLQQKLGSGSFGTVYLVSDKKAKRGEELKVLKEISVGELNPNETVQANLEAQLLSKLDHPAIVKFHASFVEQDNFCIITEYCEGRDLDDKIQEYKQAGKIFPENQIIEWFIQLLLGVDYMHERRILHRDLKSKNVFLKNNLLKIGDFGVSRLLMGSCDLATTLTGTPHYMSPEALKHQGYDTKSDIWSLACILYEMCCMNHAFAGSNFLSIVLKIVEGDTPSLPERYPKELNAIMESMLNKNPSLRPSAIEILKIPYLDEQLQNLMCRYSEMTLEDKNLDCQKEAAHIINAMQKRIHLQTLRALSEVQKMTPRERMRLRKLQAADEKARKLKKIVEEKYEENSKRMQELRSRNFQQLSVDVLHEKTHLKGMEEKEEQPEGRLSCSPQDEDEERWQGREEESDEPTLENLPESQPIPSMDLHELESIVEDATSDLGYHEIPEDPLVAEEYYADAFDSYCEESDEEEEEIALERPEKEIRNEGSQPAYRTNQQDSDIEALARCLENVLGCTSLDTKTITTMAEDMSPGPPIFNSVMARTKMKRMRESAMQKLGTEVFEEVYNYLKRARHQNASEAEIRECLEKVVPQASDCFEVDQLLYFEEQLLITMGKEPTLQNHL
Chain of Ribosomal protein S6 kinase alpha-4 (Homo sapiens) (O75676 whole entry, looked up, the tested form may be a part): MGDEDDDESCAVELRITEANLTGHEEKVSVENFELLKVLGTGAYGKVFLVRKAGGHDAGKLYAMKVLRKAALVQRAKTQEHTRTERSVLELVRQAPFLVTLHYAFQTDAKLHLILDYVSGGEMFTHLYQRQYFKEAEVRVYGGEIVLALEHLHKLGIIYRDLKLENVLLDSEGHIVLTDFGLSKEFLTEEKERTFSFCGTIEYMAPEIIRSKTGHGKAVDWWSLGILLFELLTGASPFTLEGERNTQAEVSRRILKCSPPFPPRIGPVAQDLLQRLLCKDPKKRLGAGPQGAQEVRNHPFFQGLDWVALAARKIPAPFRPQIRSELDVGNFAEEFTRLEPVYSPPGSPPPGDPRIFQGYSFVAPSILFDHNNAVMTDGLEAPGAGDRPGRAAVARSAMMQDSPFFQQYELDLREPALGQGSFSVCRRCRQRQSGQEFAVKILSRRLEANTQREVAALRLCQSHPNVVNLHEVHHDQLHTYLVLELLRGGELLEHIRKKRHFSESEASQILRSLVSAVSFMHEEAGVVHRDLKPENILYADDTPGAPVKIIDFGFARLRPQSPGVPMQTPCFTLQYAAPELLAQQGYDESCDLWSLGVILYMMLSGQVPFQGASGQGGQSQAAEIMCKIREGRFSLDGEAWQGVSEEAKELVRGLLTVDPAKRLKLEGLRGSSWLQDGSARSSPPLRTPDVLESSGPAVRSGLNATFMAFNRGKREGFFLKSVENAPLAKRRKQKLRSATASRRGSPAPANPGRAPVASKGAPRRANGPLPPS
Chain of Phosphatidylinositol 4,5-bisphosphate 3-kinase catalytic subunit gamma isoform (Homo sapiens) (P48736 whole entry, looked up, the tested form may be a part, canonical isoform): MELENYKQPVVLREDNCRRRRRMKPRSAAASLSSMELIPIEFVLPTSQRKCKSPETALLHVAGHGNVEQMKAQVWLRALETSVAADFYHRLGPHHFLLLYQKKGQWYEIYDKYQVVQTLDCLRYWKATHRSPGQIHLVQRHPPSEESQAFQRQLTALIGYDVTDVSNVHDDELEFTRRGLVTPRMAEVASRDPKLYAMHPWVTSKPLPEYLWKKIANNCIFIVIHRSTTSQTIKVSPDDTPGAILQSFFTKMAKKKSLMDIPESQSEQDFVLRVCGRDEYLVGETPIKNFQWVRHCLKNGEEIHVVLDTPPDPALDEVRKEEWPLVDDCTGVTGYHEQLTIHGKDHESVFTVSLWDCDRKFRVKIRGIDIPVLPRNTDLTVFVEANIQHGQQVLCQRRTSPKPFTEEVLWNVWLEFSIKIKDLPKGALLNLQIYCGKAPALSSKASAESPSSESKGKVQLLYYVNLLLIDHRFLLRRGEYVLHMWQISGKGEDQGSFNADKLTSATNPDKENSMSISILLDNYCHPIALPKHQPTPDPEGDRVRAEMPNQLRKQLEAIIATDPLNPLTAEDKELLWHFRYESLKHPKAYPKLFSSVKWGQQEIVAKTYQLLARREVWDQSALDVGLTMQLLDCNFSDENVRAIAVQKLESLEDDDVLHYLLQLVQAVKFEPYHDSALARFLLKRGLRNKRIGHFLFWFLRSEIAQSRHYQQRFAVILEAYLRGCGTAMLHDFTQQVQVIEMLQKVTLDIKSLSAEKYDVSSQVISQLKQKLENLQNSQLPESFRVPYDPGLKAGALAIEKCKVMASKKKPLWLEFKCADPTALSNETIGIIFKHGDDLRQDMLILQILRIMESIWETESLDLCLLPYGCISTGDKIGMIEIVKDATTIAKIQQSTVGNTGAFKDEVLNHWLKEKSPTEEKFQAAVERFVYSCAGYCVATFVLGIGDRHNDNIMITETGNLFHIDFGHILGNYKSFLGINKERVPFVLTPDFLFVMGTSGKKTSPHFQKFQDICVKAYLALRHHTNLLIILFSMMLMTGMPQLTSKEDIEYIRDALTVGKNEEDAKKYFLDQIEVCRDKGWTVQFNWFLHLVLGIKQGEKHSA
Chain of Cyclin-dependent kinase 11A (Homo sapiens) (Q9UQ88 whole entry, the tested form may be a part): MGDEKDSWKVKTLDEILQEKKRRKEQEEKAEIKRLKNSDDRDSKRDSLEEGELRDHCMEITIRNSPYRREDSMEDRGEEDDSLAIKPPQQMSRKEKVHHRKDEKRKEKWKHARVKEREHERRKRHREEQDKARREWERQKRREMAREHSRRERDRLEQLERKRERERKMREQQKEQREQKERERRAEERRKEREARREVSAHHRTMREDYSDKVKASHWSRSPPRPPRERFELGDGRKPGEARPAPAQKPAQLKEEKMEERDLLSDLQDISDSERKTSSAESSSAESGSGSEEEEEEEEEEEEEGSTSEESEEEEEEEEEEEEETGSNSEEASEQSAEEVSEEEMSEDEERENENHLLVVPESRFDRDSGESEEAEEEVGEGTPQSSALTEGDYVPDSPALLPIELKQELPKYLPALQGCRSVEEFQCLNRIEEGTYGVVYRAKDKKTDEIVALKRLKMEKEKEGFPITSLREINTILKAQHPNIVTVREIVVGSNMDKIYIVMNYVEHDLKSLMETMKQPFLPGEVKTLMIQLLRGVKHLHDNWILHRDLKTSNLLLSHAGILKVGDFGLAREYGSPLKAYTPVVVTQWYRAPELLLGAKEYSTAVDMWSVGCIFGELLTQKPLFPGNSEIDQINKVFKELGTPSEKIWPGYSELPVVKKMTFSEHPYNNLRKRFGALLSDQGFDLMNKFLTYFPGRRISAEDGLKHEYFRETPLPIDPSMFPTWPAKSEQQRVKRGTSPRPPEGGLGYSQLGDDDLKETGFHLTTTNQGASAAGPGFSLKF

`COc1cc(OC)c(Cl)c(N2Cc3cnc(Nc4ccc(F)cc4)nc3N(C3CCN(C(=O)/C=C/CN(C)C)CC3)C2=O)c1Cl`: the Activity in test [1] turned out to be 100%; in [2] it was 99%; in test [3], 100%; in [4] it was 99%; in test [5] it was 97%; in [6], 73%. In addition, the Activity in [7] is 93%; in [8], 100%; in test [9], 73%; in test [10], 90%; in [11], 1.5%; in test [12] it was 100%. Moreover, the Activity in [13] was determined as 88%; in test [14], 95%; in [15], 100%; in test [16], 37%; in test [17] it was 98%; in test [18], 100%. In addition, the Activity in [19], in [20] and in test [21] was 100% each time.
